Results on ten compounds are retold here after ChEMBL document CHEMBL3621156, “Discovery of Novel Isatin-Based p53 Inducers” (ACS Med Chem Lett, 2015).

Each structure is given as a SMILES string. The source made the active and inactive calls. The calls are words filed in the database; no cut-off is given here.

The test system of data set [1] is U2OS. The data set can be described thus: Activation of p53 in human U2OS cells expressing EGFP assessed as increase of EGFP expression at 2.5 uM after 48 hrs relative to Nutlin-3. Type of data set: cell-based. The essentials:
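U2OS-pLV cells carrying an integrated p53-responsive EGFP reporter; compounds at 2.5 μM for 48 h. Read-out is the percentage of EGFP-positive cells, counted by high-content screening. The value is the ratio to the response with Nutlin-3, which is set as 1.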

Data set [2] concerns U2OS. Put plainly: Cytotoxicity against human U2OS cells expressing p53 assessed as number of cells by Hoechst stain staining relative to Nutlin-3. It is filed as functional. The essentials:
(§1)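 p53+ and p53− cells treated, then Hoechst-stained; surviving cells counted. The value is the ratio of compound effect to Nutlin-3 effect, which is set as 1.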

The test system of data set [3] is U2OS. Put plainly: Cytotoxicity against human p53 deficient U2OS cells assessed as number of cells by Hoechst stain staining relative to Nutlin-3. It is filed as functional. The essentials: as §1
The nature of data set [4]: Chemical stability of the compound assessed as compound hydrolysis at 50 uM in HEPES buffer incubated for 12 hrs at pH 7.5 at 37 degC by UV-visible spectrometry. It is filed as physicochemical. Conditions: pH 7.5, 12 h. The essentials:
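Hydrolysis followed by UV−vis spectrometry after incubation for 12 h at pH 7.5 and 37 °C.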

A short description of data set [5]: Chemical stability of the compound assessed as compound hydrolysis at 50 uM in Opti-Mem solution incubated for 12 hrs at pH 7.5 at 37 degC by UV-visible spectrometry. It is filed as physicochemical. To be noted: buffer, pH 7.5, 12 h.
Data set [6] deals with U2OS. The data set can be described thus: Activation of p53 in human U2OS cells assessed as increase of MDM2 expression at 2.5 uM after 12 hrs by Western blotting. It is filed as cell-based.
The target of data set [7] is Cellular tumor antigen p53 (Homo sapiens) (UniProt P04637). Put plainly: Stabilization of p53 in human U2OS cells assessed as intracellular p53 level at 0.5 uM after 12 hrs by Western blotting. Type of data set: cell-based. Background: In western blotting, separated proteins are transferred to a membrane and probed.
Cellular tumor antigen p53 (Homo sapiens), sequence (P04637 whole entry, looked up): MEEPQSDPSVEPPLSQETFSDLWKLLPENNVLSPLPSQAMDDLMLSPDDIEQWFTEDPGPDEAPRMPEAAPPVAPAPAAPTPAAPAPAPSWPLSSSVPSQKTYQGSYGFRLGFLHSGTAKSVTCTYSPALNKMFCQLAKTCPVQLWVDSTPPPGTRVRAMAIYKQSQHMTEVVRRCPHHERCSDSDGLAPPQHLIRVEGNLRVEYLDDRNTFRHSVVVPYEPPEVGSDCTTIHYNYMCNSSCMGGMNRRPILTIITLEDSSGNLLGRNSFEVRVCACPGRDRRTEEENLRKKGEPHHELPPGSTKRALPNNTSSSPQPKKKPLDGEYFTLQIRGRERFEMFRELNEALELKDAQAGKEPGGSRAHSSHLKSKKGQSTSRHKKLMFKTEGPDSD
Data set [8] deals with U2OS. The data set can be described thus: Activation of p53 in human U2OS cells assessed as increase of MDM2 expression at 0.5 uM after 12 hrs by Western blotting. It is filed as cell-based.

`C[C@H](NC(=O)c1ccc(/N=C2\C(=O)N(CN3CCN(Cc4ccccc4)CC3)c3ccccc32)cc1)c1ccccc1`: the values for the Ratio with U2OS [1], with U2OS [2] and in the data set with U2OS [3] were 8.7, 0.04 and 0.27, respectively.

As to `O=C(NCc1ccccc1)c1ccc(/N=C2\C(=O)N(CN3CCC(Cc4ccccc4)CC3)c3ccccc32)cc1`, the values for the Ratio with U2OS [1], in the data set with U2OS [2] and in the data set on U2OS [3] were 4.9, 0.14 and 0.32, respectively.

Regarding `O=C1Nc2ccccc2/C1=N/c1ccc(C(=O)NCc2ccccc2)cc1`, the Stability result in data set [4] and in data set [5] was “Unstable” throughout.

For `COc1ccc(C2=N[C@@H](c3ccc(Cl)cc3)[C@@H](c3ccc(Cl)cc3)N2C(=O)N2CCNC(=O)C2)c(OC(C)C)c1`, the result in the data set on U2OS [6] was inactive.

`O=C(NCc1ccccc1)c1ccc(/N=C2\C(=O)N(CN3CCN(c4ccccc4)CC3)c3ccccc32)cc1`: the Ratio in the data set on U2OS [1] came to 3.9; in the data set on U2OS [2], 0.22; in the data set on U2OS [3] it was 0.4. In the data set with U2OS [6], the outcome was inactive.

Regarding `O=C1C(=O)N(CN2CCN(c3ccccc3)CC2)c2ccccc21`, the Stability result in data set [4] and in data set [5] was “Unstable” throughout.

On to `O=C(NCc1ccccc1)c1ccc(/N=C2\C(=O)N(CN3CCN(c4ccccc4F)CC3)c3ccccc32)cc1`, for which the values for the Ratio in the data set on U2OS [1], with U2OS [2] and with U2OS [3] were 3.6, 0.11 and 0.24, respectively.

Regarding `O=C(NCc1ccccc1)c1ccc(/N=C2\C(=O)N(CN3CCN(Cc4ccccc4)CC3)c3ccccc32)cc1`, the Ratio with U2OS [1] is 4.2; in the data set on U2OS [2] it was 0.1; in the data set on U2OS [3] it was 0.19.

With `COc1cccc2c1C(=O)c1c(O)c3c(c(O)c1C2=O)C[C@@](O)(C(=O)CO)C[C@@H]3O[C@H]1C[C@H](N)[C@H](O)[C@H](C)O1`, the outcome in data set [7] was Active. The outcome in the data set with U2OS [8] was inactive.

Turning to `CN(Cc1ccccc1)CN1C(=O)/C(=N\c2ccc(C(=O)NCc3ccccc3)cc2)c2ccccc21`, the Ratio in the data set on U2OS [1] was 3.1; in the data set with U2OS [2], 0.14; with U2OS [3] it was 0.41.
